Bounds are passed on as bounds.

We go through 13 molecules from ChEMBL document CHEMBL1671844, “Structure guided development of potent reversibly binding penicillin binding protein inhibitors” (ACS Med Chem Lett, 2011).

The target in experiment [1] is D-alanyl-D-alanine carboxypeptidase (Actinomadura sp. R39, UniProt P39045). The experiment in a line: Inhibition of Actinomadura R39 PBP after 60 mins.
The target in experiment [2] is D-alanyl-D-alanine carboxypeptidase (Actinomadura sp. R39) (UniProt P39045). The experiment in a line: Inhibition of Actinomadura R39 PBP assessed as residual activity at 100 uM after 60 mins. Put shortly: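 Percentage residual activity of R39 measured with compound at 100 μM, in triplicate.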
D-alanyl-D-alanine carboxypeptidase (Actinomadura sp. R39), sequence (P39045 whole entry): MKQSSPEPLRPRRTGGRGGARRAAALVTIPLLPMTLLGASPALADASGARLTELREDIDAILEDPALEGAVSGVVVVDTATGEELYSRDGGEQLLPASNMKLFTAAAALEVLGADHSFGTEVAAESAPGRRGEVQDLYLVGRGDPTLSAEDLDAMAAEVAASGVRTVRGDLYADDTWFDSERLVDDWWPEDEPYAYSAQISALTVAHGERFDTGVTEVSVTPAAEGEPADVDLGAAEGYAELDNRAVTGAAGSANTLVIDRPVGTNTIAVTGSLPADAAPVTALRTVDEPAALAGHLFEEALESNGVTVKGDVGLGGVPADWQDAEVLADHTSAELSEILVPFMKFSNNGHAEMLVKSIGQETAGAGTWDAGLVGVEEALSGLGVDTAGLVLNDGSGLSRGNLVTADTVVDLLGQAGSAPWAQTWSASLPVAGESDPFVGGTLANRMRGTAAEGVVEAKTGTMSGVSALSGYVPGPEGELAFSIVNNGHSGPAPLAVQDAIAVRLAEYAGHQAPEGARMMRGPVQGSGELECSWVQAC

D-alanyl-D-alanine carboxypeptidase, sequence (P39045 whole entry): as above

As for `C[C@@H](NC(=O)c1ccccc1Cc1ccccc1)B(O)O`, 1.8 µM corresponded to half-maximal inhibition in experiment [1] (IC50). Also, the Activity in experiment [2] worked out at 5%.

For `C[C@@H](NC(=O)c1ccccc1NS(=O)(=O)c1ccccc1)B(O)O`, in experiment [1], half-maximal inhibition (IC50) was put at 0.37 µM. Besides, the Activity in experiment [2] amounted to 3%.

`C[C@H](NC(=O)c1c(F)cccc1F)B(O)O`: the midpoint of inhibition in experiment [1], the IC50, lay at 3.3 µM. Also, the Activity in experiment [2] turned out to be 3%.

Take `C[C@@H](NC(=O)c1ccccc1C(=O)c1ccc2ccccc2c1)B(O)O`: in experiment [1], it took 0.08 µM to reach half-maximal inhibition (IC50) and the Ki (in general, a measure of affinity in units of concentration, obtained from inhibition or displacement) amounted to 0.105 µM. For the same molecule, the Activity in experiment [2] was 0%.

For `C[C@@H](NC(=O)c1ccc2sccc2c1)B(O)O`, inhibition in experiment [1] was half-maximal at 2.2 µM (IC50). In experiment [2], the Activity stood at 8%.

As to `C[C@@H](NC(=O)c1c(Cl)cccc1Cl)B(O)O`, the IC50 (commonly the concentration needed to halve the response being measured) in experiment [1] was 4.2 µM. The Activity in experiment [2] stood at 3%.

On to `C[C@@H](NC(=O)c1c(F)cccc1F)B(O)O`, for which the IC50 in experiment [1] came out at 0.5 µM. Besides, in experiment [2], the Activity was 0%.

`C[C@@H](NC(=O)c1c(F)cccc1-c1ccccc1)B(O)O` returned an IC50 in experiment [1] of 0.27 µM. In addition, in experiment [2], the Activity came out at 0%.

Regarding `C[C@H](NC(=O)c1ccccc1Cc1ccccc1)B(O)O`, the IC50 in experiment [1] came out at 7.2 µM. In addition, the Activity in experiment [2] came out at 16%.

`C[C@@H](NC(=O)c1ccccc1-c1ccccc1)B(O)O`: half-maximal inhibition in experiment [1] (IC50) required 1.31 µM. The Activity in experiment [2] worked out at 5%.

In experiment [1], `C[C@@H](NC(=O)c1ccccc1C(c1ccccc1)c1ccccc1)B(O)O` gave an IC50 of less than 0.08 µM and a Ki of 0.063 µM. The Activity in experiment [2] was 1%.

For the molecule `C[C@@H](NC(=O)c1ccc2ccccc2c1)B(O)O`, in experiment [1], the midpoint of inhibition, the IC50, lay at 14 µM. The Activity in experiment [2] is 19%.

As for `CC(C)c1ccccc1C(=O)N[C@H](C)B(O)O`, in experiment [1], the half-inhibitory concentration (IC50) is 59 µM. The Activity in experiment [2] stood at 36%.
